Test results: ChEMBL document CHEMBL1153798, “Substituted tetrahydroquinolines as potent allosteric inhibitors of reverse transcriptase and its key mutants” (Bioorg Med Chem Lett, 2009); call rule not given here

Experiments:
[1] = Inhibition of HIV1 reverse transcriptase K103 mutant
[2] = tested on: Human immunodeficiency virus 1; experiment: Antiviral activity against HIV1 3B infected human MT4 cells assessed as drug level required for 95% inhibition in the presence of 50% normal human serum; format: functional
In short: (§1)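 Spread assay: MT-4 human T-lymphoid cells in RPMI 1640 with either 10% FBS or 50% NHS; CIC95 taken as the concentration blocking >95% of virus spread. Wild-type virus H9IIIB or R8 as stated per line. Geometric mean of at least two determinations, individual values within 25% of the mean.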

[3] = tested on: Human immunodeficiency virus 1; experiment: Antiviral activity against HIV1 3B infected human MT4 cells assessed as drug level required for 95% inhibition in the presence of 10% fetal bovine serum; format: functional
In short: as §1

[4] = tested on: Human immunodeficiency virus 1; experiment: Ratio of IC50 for HIV1 carrying reverse transcriptase […]/G190A mutant to IC50 for wild type HIV1 in the presence of 40% normal human serum; format: functional
[5] = Activity of CYP3A4 in rat liver microsomes assessed as oxidation of tetrahydroquinoline ring; format: ADME, Microsome
[6] = tested on: Human immunodeficiency virus 1; experiment: Antiviral activity against HIV1 carrying reverse transcriptase K103N/P225H mutant infected human MT4 cells by phenoscreen assay in the presence of 40 percent normal human serum; format: functional, organism-based; settings: Human immunodeficiency virus 1, MT4
In short: (§2)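 Phenotypic recombinant-virus assay (Phenoscreen, Monogram Bioscience), run with 40% normal human serum present. IC50 is the compound concentration in cell culture that inhibits viral replication by 50%.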

[7] = Half life in Beagle dog at 1 mg/kg, po and 0.5 mg/kg, iv; format: ADME, organism-based, Canis lupus familiaris; settings: in vivo
In short: (§3)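 Beagle dogs (n = 2) dosed singly, po 1 mg/kg and iv 0.5 mg/kg; iv cassette co-administered with other analogues at 0.125 mg/kg. Interanimal variability below 20%.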

[8] = tested on: Human immunodeficiency virus 1; experiment: Antiviral activity against HIV1 infected human MT4 cells by phenoscreen assay in the presence of 40 percent normal human serum; format: functional, organism-based; settings: Human immunodeficiency virus 1, MT4
[9] = Half life in Sprague-Dawley rat at 10 mg/kg, po and 2 mg/kg, iv; format: ADME, organism-based; settings: in vivo
[10] = tested on: Human immunodeficiency virus 1; experiment: Ratio of IC50 for HIV1 carrying reverse transcriptase K103N/G190A mutant to IC50 for wild type HIV1 in the presence of 40% normal human serum; format: functional
[11] = tested on: Human immunodeficiency virus 1; experiment: Antiviral activity against HIV1 R8 infected human MT4 cells assessed as drug level required for 95% inhibition in the presence of 50% normal human serum; format: functional
In short: as §1

[12] = tested on: Human immunodeficiency virus 1; experiment: Ratio of IC50 for HIV1 carrying reverse transcriptase […]/ Y181C/G190A mutant to IC50 for wild type HIV1 in the presence of 40% normal human serum; format: functional
[13] = Volume of distribution in Beagle dog at 1 mg/kg, po and 0.5 mg/kg, iv; format: ADME, organism-based, Canis lupus familiaris; settings: in vivo, read-out: Vdss
In short: as §3

[14] = tested on: Human immunodeficiency virus 1; experiment: Antiviral activity against HIV1 carrying reverse transcriptase G190A mutant infected human MT4 cells by phenoscreen assay in the presence of 40 percent normal human serum; settings: Human immunodeficiency virus 1, MT4
[15] = tested on: Human immunodeficiency virus 1; experiment: Ratio of IC50 for HIV1 carrying reverse transcriptase V106A/G190A/F227L mutant to IC50 for wild type HIV1 in the presence of 40% normal human serum; format: functional
[16] = tested on: Human immunodeficiency virus 1; experiment: Antiviral activity against HIV1 carrying reverse transcriptase G190S mutant infected human MT4 cells by phenoscreen assay in the presence of 40 percent normal human serum; settings: Human immunodeficiency virus 1, MT4
[17] = tested on: Human immunodeficiency virus 1; experiment: Antiviral activity against HIV1 carrying reverse transcriptase V106A/G190A/F227L mutant infected human MT4 cells by phenoscreen assay in the presence of 40 percent normal human serum; format: functional, organism-based; settings: Human immunodeficiency virus 1, MT4
In short: as §2

[18] = tested on: Human immunodeficiency virus 1; experiment: Antiviral activity against HIV1 carrying reverse transcriptase […]/G190A mutant infected human MT4 cells in the presence of 40 percent normal human serum; format: functional
In short: as §2

[19] = tested on: Human immunodeficiency virus 1; experiment: Ratio of IC50 for HIV1 carrying reverse transcriptase K103N mutant to IC50 for wild type HIV1 in the presence of 40% normal human serum; format: functional
[20] = tested on: Human immunodeficiency virus 1; experiment: Ratio of IC50 for HIV1 carrying reverse transcriptase […] mutant to IC50 for wild type HIV1 in the presence of 40% normal human serum; format: functional
[21] = Activity of CYP3A4 in rat plasma assessed as oxidation of tetrahydroquinoline ring; format: ADME, cell-free
[22] = tested on: Human immunodeficiency virus 1; experiment: Ratio of IC50 for HIV1 carrying reverse transcriptase K103N/V179E mutant to IC50 for wild type HIV1 in the presence of 40% normal human serum; format: functional
[23] = tested on: Human immunodeficiency virus 1; experiment: Ratio of IC50 for HIV1 carrying reverse transcriptase G190S mutant to IC50 for wild type HIV1 in the presence of 40% normal human serum; format: functional
[24] = tested on: Human immunodeficiency virus 1; experiment: Antiviral activity against HIV1 carrying reverse transcriptase K103N/G190A mutant infected human MT4 cells by phenoscreen assay in the presence of 40 percent normal human serum; format: functional, organism-based; settings: Human immunodeficiency virus 1, MT4
In short: as §2

[25] = Oral bioavailability in Beagle dog at 1 mg/kg; format: ADME, organism-based, Canis lupus familiaris; settings: in vivo
In short: as §3

[26] = tested on: Human immunodeficiency virus 1; experiment: Ratio of IC50 for HIV1 carrying reverse transcriptase K103N/P225H mutant to IC50 for wild type HIV1 in the presence of 40% normal human serum; format: functional
[27] = tested on: Human immunodeficiency virus 1; experiment: Antiviral activity against HIV1 carrying reverse transcriptase Y188L mutant infected human MT4 cells by phenoscreen assay in the presence of 40 percent normal human serum; format: functional, organism-based; settings: Human immunodeficiency virus 1, MT4
In short: as §2

[28] = tested on: Human immunodeficiency virus 1; experiment: Antiviral activity against HIV1 carrying reverse transcriptase K101E/ Y181C/G190A mutant infected human MT4 cells by phenoscreen assay in the presence of 40 percent normal human serum; settings: Human immunodeficiency virus 1, MT4
[29] = tested on: Human immunodeficiency virus 1; experiment: Antiviral activity against HIV1 carrying reverse transcriptase K101E/G190A mutant infected human MT4 cells by phenoscreen assay in the presence of 40 percent normal human serum; settings: Human immunodeficiency virus 1, MT4
[30] = tested on: Human immunodeficiency virus 1; experiment: Antiviral activity against HIV1 carrying reverse transcriptase K103N/V179E mutant infected human MT4 cells by phenoscreen assay in the presence of 40 percent normal human serum; format: functional, organism-based; settings: Human immunodeficiency virus 1, MT4
In short: as §2

[31] = tested on: Rattus norvegicus; experiment: Hepatic clearance in Sprague-Dawley rat at 10 mg/kg, po and 2 mg/kg, iv; format: ADME, organism-based, Liver; settings: in vivo
[32] = tested on: Human immunodeficiency virus 1; experiment: Antiviral activity against HIV1 carrying reverse transcriptase K103N/Y181C mutant infected human MT4 cells by phenoscreen assay in the presence of 40 percent normal human serum; format: functional, organism-based; settings: Human immunodeficiency virus 1, MT4
In short: as §2

[33] = tested on: Human immunodeficiency virus 1; experiment: Ratio of IC50 for HIV1 carrying reverse transcriptase Y188L mutant to IC50 for wild type HIV1 in the presence of 40% normal human serum; format: functional
[34] = Activity of CYP3A4 in rat hepatocytes assessed as oxidation of tetrahydroquinoline ring; format: ADME, cell-based, Hepatocyte
[35] = tested on: Human immunodeficiency virus 1; experiment: Antiviral activity against HIV1 R8 infected human MT4 cells assessed as drug level required for 95% inhibition in the presence of 10% fetal bovine serum; format: functional
In short: as §1

[36] = tested on: Human immunodeficiency virus 1; experiment: Antiviral activity against HIV1 carrying reverse transcriptase Y181C/G190A mutant infected human MT4 cells by phenoscreen assay in the presence of 40 percent normal human serum; format: functional, organism-based; settings: Human immunodeficiency virus 1, MT4
In short: as §2

[37] = tested on: Human immunodeficiency virus 1; experiment: Ratio of IC50 for HIV1 carrying reverse transcriptase Y181C mutant to IC50 for wild type HIV1 in the presence of 40% normal human serum; format: functional
[38] = tested on: Human immunodeficiency virus 1; experiment: Antiviral activity against HIV1 carrying reverse transcriptase K103N mutant infected human MT4 cells by phenoscreen assay in the presence of 40 percent normal human serum; format: functional, organism-based; settings: Human immunodeficiency virus 1, MT4
In short: as §2

[39] = tested on: Human immunodeficiency virus 1; experiment: Antiviral activity against HIV1 carrying reverse transcriptase K103N/ Y181C/G190A mutant infected human MT4 cells by phenoscreen assay in the presence of 40 percent normal human serum; format: functional, organism-based; settings: Human immunodeficiency virus 1, MT4
In short: as §2

[40] = tested on: Human immunodeficiency virus 1; experiment: Antiviral activity against HIV1 carrying reverse transcriptase […] mutant infected human MT4 cells by phenoscreen assay in the presence of 40 percent normal human serum; format: functional, organism-based; settings: Human immunodeficiency virus 1, MT4
In short: as §2

[41] = tested on: Human immunodeficiency virus 1; experiment: Antiviral activity against HIV1 carrying reverse transcriptase Y181C mutant infected human MT4 cells by phenoscreen assay in the presence of 40 percent normal human serum; format: functional, organism-based; settings: Human immunodeficiency virus 1, MT4
In short: as §2

[42] = Activity of CYP3A4 in rat bile assessed as oxidation of tetrahydroquinoline ring; format: ADME
[43] = tested on: Human immunodeficiency virus 1; experiment: Ratio of IC50 for HIV1 carrying reverse transcriptase G190A mutant to IC50 for wild type HIV1 in the presence of 40% normal human serum; format: functional
[44] = tested on: Human immunodeficiency virus 1; experiment: Ratio of IC50 for HIV1 carrying reverse transcriptase Y181C/G190A mutant to IC50 for wild type HIV1 in the presence of 40% normal human serum; format: functional
[45] = tested on: Human immunodeficiency virus 1; experiment: Ratio of IC50 for HIV1 carrying reverse transcriptase K103N/Y181C mutant to IC50 for wild type HIV1 in the presence of 40% normal human serum; format: functional
[46] = tested on: Rattus norvegicus; experiment: Hepatic clearance in rat at 10 mg/kg, po and 2 mg/kg, iv; settings: in vivo
[47] = tested on: Canis familiaris; experiment: Hepatic clearance in Beagle dog at 1 mg/kg, po and 0.5 mg/kg, iv; format: ADME, organism-based, Canis lupus familiaris, Liver; settings: in vivo
In short: as §3

NS(=O)(=O)c1ccc(NC(=O)CSC(=O)N2CCCc3cccc(Cl)c32)c(Cl)c1
IC50 [1]: 4 nM | ID95 [2]: 47 nM | ID95 [3]: 23 nM

NS(=O)(=O)c1ccc(NC(=O)CSC(=O)N2CCCc3cc(Cl)cc(Cl)c32)c(Cl)c1
fold change (FC) [4]: 94.3 | Activity [5]: Active | IC50 [6]: 3.2 nM | half-life [7]: 294 min | IC50 [8]: 1.2 nM | half-life [9]: 24 min | fold change (FC) [10]: 6.8 | Activity [11]: 33 nM | ID95 [2]: 40 nM | fold change (FC) [12]: >833 | Vd [13]: 5 L/kg | IC50 [14]: 12.1 nM | fold change (FC) [15]: >833 | IC50 [16]: 61.9 nM | IC50 [17]: > 1000 nM | fold change (FC) [18]: 94.3 | ID95 [3]: 13 nM | fold change (FC) [19]: 0.8 | fold change (FC) [20]: 4.6 | Activity [21]: Active | fold change (FC) [22]: 1.8 | fold change (FC) [23]: 51.6 | IC50 [24]: 8.2 nM | bioavailability [25]: 30% | fold change (FC) [26]: 2.7 | IC50 [27]: > 1000 nM | IC50 [28]: > 1000 nM | IC50 [29]: 113 nM | IC50 [30]: 2.2 nM | CL [31]: 109 mL/min/kg | IC50 [32]: 64.2 nM | fold change (FC) [33]: >833 | Activity [34]: Active | Activity [35]: 18 nM | IC50 [36]: 327 nM | fold change (FC) [37]: 14 | IC50 [38]: 0.9 nM | IC50 [39]: > 1000 nM | IC50 [40]: 5.5 nM | IC50 [41]: 16.8 nM | Activity [42]: Active | fold change (FC) [43]: 10.1 | fold change (FC) [44]: 272.5 | fold change (FC) [45]: 53.5

NS(=O)(=O)c1ccc(NC(=O)C2CC2C(=O)N2CCCc3cc(Cl)cc(Cl)c32)c(Cl)c1 (single isomer, unassigned; 16)
half-life [7]: 78 min | IC50 [1]: 18 nM | half-life [9]: 30 min | Activity [2]: 304 nM | Activity [3]: 176 nM | CL [46]: 22 mL/min/kg | CL [47]: 14 mL/min/kg

NS(=O)(=O)c1ccc(NC(=O)C2CC2C(=O)N2CCCc3cc(Cl)cc(Cl)c32)c(Cl)c1 (single isomer, unassigned; 17)
IC50 [1]: 430 nM | Activity [2]: 922 nM | Activity [3]: 922 nM
